Consider one molecule from ChEMBL document CHEMBL3826876, “Toward the Development of Specific G-Quadruplex Binders: Synthesis, Biophysical, and Biological Studies of New Hydrazone Derivatives” (J Med Chem, 2016).

Series [1] is described as follows: Binding affinity to synthetic telomere 23 parallel G-quadruplex DNA assessed as change in melting temperature at 4 mol equiv in presence of 100 mM KCl buffer by circular dichroism spectroscopic analysis. A digest of the protocol: (§1)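 CD melting, 20-100 °C at 1 °C/min, signal at 264 (parallel), 290 (antiparallel) or 280 nm (duplex). G4 DNA 10 µM or duplex 15 µM, folded by heating at 90 °C 5 min and slow cooling, in 10 mM potassium phosphate (c-kit1, Tel23, Tel26) or lithium phosphate (Tel23-p, ds12) pH 7.0 with 100 mM KCl. Ligand 4 equiv; Tm by curve fit, ΔTm vs DNA alone; duplicate average.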

Series [2] is described as follows: Effect on preformed synthetic c-MYC parallel G-quadruplex DNA topology in tris buffer after 10 mins by circular dichroism titration method.
Series [3] is described as follows: Binding affinity to synthetic c-MYC G-quadruplex DNA assessed as change in melting temperature at 4 mol equiv in presence of 20 mM KCl buffer by circular dichroism spectroscopic analysis.
A short description of series [4]: Effect on synthetic telomere 23 G-quadruplex DNA topology at 4 mol equiv by circular dichroism spectroscopic analysis. The procedure, abridged:
(§2)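 CD spectra at 20 °C, 230-360 nm, 3 scans averaged, baseline subtracted; 10 µM G4 or 15 µM duplex in potassium- or lithium-phosphate pH 7.0 buffers with 100 mM KCl (c-kit2, c-myc: 5 mM potassium phosphate, 20 mM KCl); ligand 4 molar equiv added to folded DNA from 6 mM DMSO stock.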
(In general: Circular dichroism is the unequal absorption of left and right circularly polarised light.)

Series [5] can be described thus: Binding affinity to synthetic c-MYC G-quadruplex DNA assessed as increase in thermal stability at 1:1 to 2:1 ligand:DNA ratio in presence of 20 mM KCl buffer by circular dichroism spectroscopic analysis. The procedure, abridged: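 CD melting in 5 mM potassium phosphate, 20 mM KCl, 10 µM folded G4, heated 20-100 °C at 1 °C/min; ligand:DNA ratios 1:1, 2:1 and 4:1 compared; Tm from curve fit.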

Series [6] is described as follows: Effect on synthetic c-KIT2 G-quadruplex DNA topology at 4 mol equiv by circular dichroism spectroscopic analysis. The procedure, abridged: as §2
The nature of series [7]: Effect on synthetic c-MYC G-quadruplex DNA topology at 4 mol equiv by circular dichroism spectroscopic analysis. The procedure, abridged:
as §2

Series [8] can be described thus: Effect on synthetic telomere 23 parallel G-quadruplex DNA topology at 4 mol equiv by circular dichroism spectroscopic analysis. The procedure, abridged: as §2
The nature of series [9]: Binding affinity to synthetic c-KIT2 G-quadruplex DNA assessed as change in melting temperature at 4 mol equiv in presence of 20 mM KCl buffer by circular dichroism spectroscopic analysis. A digest of the protocol:
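CD melting as for other targets (20-100 °C, 1 °C/min, 10 µM folded G4, ligand 4 equiv), but in 5 mM potassium phosphate with 20 mM KCl; c-kit2 read at 264 nm as parallel G4. ΔTm from fitted Tm, duplicate average.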

Series [10] can be described thus: Binding affinity to synthetic self-complementary DNA 12-mer duplex assessed as change in melting temperature at 4 mol equiv in presence of 100 mM KCl buffer by circular dichroism spectroscopic analysis. The procedure, abridged:
as §1

The species named for a further series is Homo sapiens. Description: Binding affinity to human 5'-FAM/3'-TAMRA labeled telomere 21 G-quadruplex DNA assessed as increase in melting temperature by FRET assay. The procedure, abridged: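 FRET melting screen in 60 mM potassium cacodylate pH 7.4, labelled probe 400 nM annealed at 85 °C for 10 min; ligands at various concentrations up to 20 µM, diluted from 10 mM DMSO stock via 10 mM HCl. Excitation 450-495 nm, emission 515-545 nm, 30-100 °C in 0.5 °C steps with 30 s hold; ΔTm by curve fitting, triplicate.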

The nature of series [11]: Binding affinity to 5'-FAM/3'-TAMRA labeled c-MYC G-quadruplex DNA (unknown origin) assessed as change in melting temperature at 4:1 ligand:DNA ratio in presence of 20 mM KCl buffer by FRET assay. The procedure, abridged:
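FRET melting of FAM/TAMRA-labelled G4 oligos (400 nM, annealed 85 °C 10 min) with ligand at 4 equiv, same buffers as CD (20 mM KCl for c-kit2 and c-myc; 100 mM KCl for telomeric parallel form, annealed at high concentration). Excitation 450-495 nm, emission 515-545 nm, read every 0.5 °C over 30-100 °C; ΔTm by curve fit; duplicate runs averaged.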

A short description of series [12]: Induction of parallel G-quadruplex formation in synthetic unfolded c-KIT1 DNA assessed as increase in molar ellipticity after 10 mins by in absence of metal cation circular dichroism titration method. The procedure, abridged: (§3)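 CD titration without metal ions: unfolded oligonucleotide 12-15 µM in 50 mM Tris; ligand added in 0.5 equiv steps, spectrum recorded 10 min after each addition at 20 °C, 230-360 nm, 3 scans averaged.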

A short description of series [13]: Induction of parallel G-quadruplex formation in synthetic unfolded c-KIT2 DNA assessed as increase in molar ellipticity after 10 mins in absence of metal cation by circular dichroism titration method. The procedure, abridged: as §3
Series [14] in a line: Induction of G-quadruplex formation in synthetic unfolded telomere 23 DNA assessed as increase in molar ellipticity after 10 mins in absence of metal cation by circular dichroism titration method. The procedure, abridged:
as §3

Series [15] can be described thus: Binding affinity to 5' and 3'-terminal G-tetrads of synthetic MYC22 G14T/G23T double mutant G-quadruplex DNA in presence of 70 mM KCl solution by NMR spectroscopic analysis. The procedure, abridged:
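1H NMR titration at 25 °C, 700 MHz, water-suppressed 1D spectra; DNA 0.2-0.5 mM strand in H2O/D2O 9:1. Myc22 in 25 mM KH2PO4, 70 mM KCl, 0.2 mM EDTA, pH 7.0; c-kit2 T12/T21 in 5 mM KH2PO4, 20 mM KCl, 0.2 mM EDTA, pH 6.8. Ligand in DMSO-d6 added stepwise into the tube; imino proton shifts followed.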

A short description of series [16]: Cytotoxicity against human HCT116 cells assessed as cell killing after 1 hr by MTT assay. Particulars: HCT-116, 1 h. In kind it is functional, cell-based. The procedure, abridged: (§4)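 U2OS and HCT116 in DMEM with 10% FBS, 1% L-glutamine, seeded at 40000 cells/ml; 24 h later exposed for 1 h or 24 h, then drug-free medium 1-2 days. MTT 1 h at 37 °C, DMSO solubilisation, absorbance 595 nm. IC50 by linear regression; two independent experiments in triplicate, mean ± SE.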

Series [17] deals with U2OS. Kind of series: Cytotoxicity against human U2OS cells assessed as cell killing after 24 hrs by MTT assay. In kind it is functional, cell-based. A digest of the protocol: as §4
(Tetrazolium dyes change colour on reduction, which living cells bring about.)

Series [18] is described as follows: Cytotoxicity against human HCT116 cells assessed as cell killing after 24 hrs by MTT assay. In kind it is functional, cell-based. Conditions: HCT-116, 24 h. The procedure, abridged:
as §4

The test system of series [19] is U2OS. Kind of series: Cytotoxicity against human U2OS cells assessed as cell death after 24 hrs by FACS analysis. In kind it is cell-based. Background: Flow cytometry measures light scatter and fluorescence of single cells or particles in a stream.
Series [20] has as its system U2OS. Description: Stabilization of nuclear G-quadruplex DNA in human U2OS cells at 0.2 to 1 uM after 24 hrs by DAPI staining based immunofluorescence assay. The format is cell-based. A digest of the protocol:
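U2OS seeded at 100000 cells/ml, treated 24 h after seeding for 24 h; fixed methanol:acetic acid 3:1, 0.1% Triton X-100, 2% milk block. Stained with in-house His-purified BG4, anti-FLAG, Alexa 488 anti-rabbit; nuclei DAPI. Per-cell signal as corrected total cell fluorescence; Student's t test.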

Active and inactive are the calls of the source. The rule behind the calls is not given here.

The ΔTm is the shift of the melting midpoint relative to a reference. Broadly, the IC50 is the concentration needed to halve the response being measured. `Br.O=Cc1c(-c2ccccc2)nc2n1ccc1nc(-c3ccccc3)c(/C=N/NC3=NCCN3)n12`: the thermal shift (ΔTm) was 9.1 °C in series [1]; more than 20 °C in [3]; 9.5 °C in [9]; -0.8 °C in series [10]; more than 20 °C in series [11]. The result in series [2], in series [4], in series [6], in series [7], in series [8] and in series [12] was inactive. The outcome in series [13] and in series [14] was inactive. In addition, the outcome (in series [5]; in the series filed under Homo sapiens; in series [15]; in the series on U2OS [20]) was Active. The IC50 came out at 4180 nM in series [16], 845 nM with U2OS [17] and 407 nM in series [18]. For the same molecule, the Activity entry with U2OS [19] was “Non-toxic”.
